# Compounds with a hit are over-represented: about 3% of the library has one in this group of screens.
# S1P3 ag – S1P3 (human) receptor agonism | AID 373 | 60,000 tested, 0.1% active | activation, % at 4.5 µM | Q99500 | S1P3 NFAT-BLA reporter cells, FRET ratio; relative to 1 µM S1P, basal subtracted;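 active = activation above the screen-wide mean plus 3 SD, cut at about 4.5% in these data, passing the limit was not always enough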
#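 Measure – % activation relative to 1 µM S1P (100%), per plate · System – stable CHO line with human S1P3, Gα16, NFAT-BLA reporter · Timing – cells plated overnight, compound 4 h 37 °C, substrate 2 h RT · Technique – fluorescent BLA substrate, ex 405 nm, em 460/535 nm ratio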
# 5HT1E antag – antagonists of human 5-HT1E serotonin receptor. CHO 5-HT1E Ga15 NFAT-bla reporter, FRET, antagonist. inhibition, % at 6 µM. 65,000 tested, 0.99% active;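 active = inhibition above a set limit, the mean inhibition across every tested compound plus 3 SD, cut at about 29% in these data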;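 also: signal is the 460 over 535 nm emission ratio of beta-lactamase substrate; 0% = agonist plus DMSO wells and 100% = wells without agonist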
# Target sequence (P28566 whole entry, looked up): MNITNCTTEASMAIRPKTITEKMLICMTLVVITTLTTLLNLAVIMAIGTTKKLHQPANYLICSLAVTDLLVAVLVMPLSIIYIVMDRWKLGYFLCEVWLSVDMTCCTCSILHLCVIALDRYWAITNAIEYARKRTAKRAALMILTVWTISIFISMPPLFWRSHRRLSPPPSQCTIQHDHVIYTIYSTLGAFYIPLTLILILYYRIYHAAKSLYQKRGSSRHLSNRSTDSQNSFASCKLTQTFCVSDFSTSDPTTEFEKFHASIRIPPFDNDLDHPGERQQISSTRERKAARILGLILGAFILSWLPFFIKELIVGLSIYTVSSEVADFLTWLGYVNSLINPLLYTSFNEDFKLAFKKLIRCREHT
# 5-HT1A blocker – 5-HT1a (human) receptor antagonism | P08908 | CHO 5-HT1a Ga15 NFAT-bla reporter, antagonist mode | inhibition, % at 10 µM | 62,000 tested, 0.68% active;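 active = inhibition above the mean of all tested compounds plus 3 SD, cut at about 43% in these data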;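 also: receptor stimulated by 5-CT agonist at 100 nM near EC80; beta-lactamase reporter measured by ratiometric fluorescence of a cleavable substrate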
# S1P1 ag pot – agonists and agonism potentiators of human S1P1 receptor | P21453 | S1P1 CRE-bla cells, forskolin, beta-lactamase FRET, potentiator mode; S1P1 agonist co-added at EC20, 2 nM; 100% = saturating reference agonist, 0% = basal | activation, % at 9.5 µM | 56,000 tested, 0.57% active;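 active = activation above a cutoff set at the mean activation of all tested compounds plus 3 SD, cut at about 54% in these data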;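 also: forskolin at 4 µM as EC80 and the EC20 agonist is SEW2871; 100% = SEW2871 at its EC100 plus forskolin at EC80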
# 5HT1a ag – activates the human 5-HT1a serotonin receptor | P08908 | CHO 5-HT1a Ga15 NFAT-bla reporter, FRET ratio; 0% basal, 100% maximal reference agonist | activation, % at 10 µM | 65,000 tested, 0.56% active;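 active = activation above the screen-wide mean activation plus 3 SD, cut at about 19% in these data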;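 also: 0% = DMSO wells and 100% = 5-CT at EC100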
# 5HT1E ag – activates the human 5-HT1E serotonin receptor | CHO 5-HT1E Ga15 NFAT-bla reporter, FRET; 0% DMSO wells, 100% control agonist wells | activation, % at 6 µM | 65,000 tested, 0.69% active | AID 574;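 active = activation above a set limit, the screen-wide mean activation plus 3 SD, cut at about 8.5% in these data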;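 also: 100% = positive control agonist at 1 µM giving full maximal response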
# * = called active by the depositor; x = no result shown.
SMILES,S1P3 ag,5HT1E antag,5-HT1A blocker,S1P1 ag pot,5HT1a ag,5HT1E ag
COC(=O)c1sccc1NC(=O)c1ccc(Br)o1,-0.9,20.2,1.4,-29.7,-0.8,-0.2
CC1=CC(C)(C)Nc2ccc(OC(=O)CN3C(=O)CCC3=O)cc21,0.6,18.7,21.3,41.6,14.1,3.0
CC(O)Cn1cnc2c1c(=O)n(C)c(=O)n2C (stereo not given),-3.5,-13.7,x,2.2,0.4,-0.1
Cc1c(C(=O)OCc2ccccc2)[nH]c2c1C(=O)CC(c1ccco1)C2 (stereo not given),-1.3,84.2*,58.0*,-1.1,0.6,-1.1
S=c1[nH]nc(COc2ccc3c(c2)OCO3)n1-c1ccccc1,-0.3,-2.8,8.5,-6.5,-2.9,27.6*
CCOC(=O)C(C(C)=O)c1c(Br)c(O)c(O)c2c(C(=O)c3ccc(C)cc3)coc12 (stereo not given),-1.4,16.8,44.9*,47.9,-2.0,0.0
COc1cccc(-n2c(SCC(=O)NC(C)(C)C)nnc2-c2ccoc2C)c1,-0.8,3.4,0.8,3.1,-0.7,0.3
O=C(NCCCN1CCN(c2cccc(Cl)c2)CC1)c1ccc(N2CCCC2=O)cc1,x,-5.7,46.2*,x,15.4,8.2
COc1ccccc1N1CCN(C(c2ccc(F)cc2)c2nnnn2C(C)C)CC1 (stereo not given),-0.6,6.6,42.6*,-14.1,-3.3,0.6
CCC(C)NC(=O)C1=C(C)C(=O)OC12CCC(C)CC2 (stereo not given),-0.3,-6.8,2.9,-5.9,-2.7,0.8
CCn1c(CN2CCN(C(=O)c3ccco3)CC2)nc2c1c(=O)n(C)c(=O)n2C,-1.0,-1.8,-6.3,-15.6,-3.7,0.9
CCN(CC)S(=O)(=O)c1ccc(C(=O)OCn2nnc3ccccc3c2=O)cc1,-1.1,-1.5,-9.0,-18.4,0.4,0.3
COc1cc2[nH]c3c(N4CCN(c5ccc(Cl)cc5)CC4)ncnc3c2cc1OC,-1.7,6.9,-8.3,2.3,1.9,1.5
Cc1ccc(-n2c(SCc3cn4ccsc4n3)nc3ccccc3c2=O)cc1,1.0,43.5*,16.8,20.3,3.2,0.2
COCCOC(=O)c1[nH]c2c(c1C)C(=O)CC(c1ccccc1)C2 (stereo not given),x,66.7*,35.8,x,0.6,-0.7
CC(=O)c1ccc(OC(C)C)c(CN2CCCCC2)c1,-0.5,0.1,1.0,8.1,-2.4,-0.6
CCOC(=O)CS(=O)(=O)c1nc(-c2ccc(F)cc2)cc(C(F)(F)F)n1,-2.2,81.8*,102.5*,-34.3,-10.0,3.3
Cn1c(=O)oc2cc(S(=O)(=O)NCCN3CCN(c4ccccc4F)CC3)ccc21,-0.1,5.3,57.4*,-8.9,-2.1,0.1
COc1cccc(C(c2nnnn2Cc2ccco2)N2CCN(c3cccc(C)c3C)CC2)c1OC (stereo not given),-1.2,-21.7,52.5*,3.9,3.0,1.9
Cc1nc(Nc2ccc(F)cc2)[nH]c(=O)c1CCC(C)C,-1.5,-7.8,52.2*,38.8,1.4,0.5
Cc1ccnc(SCC(=O)Nc2sc3c(c2C#N)CCCC3)n1,-2.0,12.9,10.6,100.3*,1.6,-0.9
O=C1CCCN1CCCNc1ncnc2c1[nH]c1ccc(Cl)cc12,0.1,34.7*,-4.3,-30.7,-0.2,0.1
CC1(c2cccs2)CC(c2cccs2)=C(C#N)C(=O)N1 (stereo not given),-1.0,10.0,-0.2,-4.2,-0.1,-0.1
COc1ccc(CCNC2CCN(C)CC2)cc1OC,-1.3,-9.8,6.1,3.8,0.2,-0.3
C=CCn1c(SCC(=O)c2cccs2)nc2sc(CC)cc2c1=O,-2.1,5.7,13.3,93.4*,2.3,0.4
SMILES,S1P3 ag,5HT1E antag,5-HT1A blocker,S1P1 ag pot,5HT1a ag,5HT1E ag
COc1ccc(NC(=O)CSc2ccccn2)cc1OC,-0.1,-4.7,-10.1,-20.6,-2.6,0.5
CCCCOC(=O)Nc1cc(OC)c(Cl)cc1OC,-2.3,-5.2,7.6,-40.5,-2.5,-0.8
CCC(C)(C(=O)NC1CCCC1)N(Cc1cccs1)C(C)=O (stereo not given),x,5.7,16.2,x,-2.3,0.1
COc1ccc(NC(=O)CN(c2ccc(C)cc2)S(=O)(=O)c2c(C)nn(C)c2C)cc1OC,-0.4,6.4,-2.6,5.1,-0.3,0.0
O=C(COC(=O)c1ccccc1S(=O)(=O)N1CCCCC1)NCC(F)(F)F,0.8,29.2*,12.0,12.3,-5.0,-0.6
COc1ccc(C2=NOC(C(=O)NCc3ccc(F)cc3)C2)cc1 (stereo not given),0.0,56.3*,40.5,11.6,-1.9,-0.3
CC1(C)CC(=O)C2=C(C1)NC(SCC(=O)Nc1ccccc1)=C(C#N)C21CCCCC1,-1.3,2.7,9.9,20.4,2.4,-0.7
c1ccc(-n2cnnc2SCc2cn3ccsc3n2)cc1,-0.8,3.5,0.0,-4.4,1.2,0.5
CN1CCN(CC(=O)Nc2nc(-c3ccccc3)cs2)CC1,-1.1,-4.1,x,-7.5,-0.4,0.6
CC(C)Cn1c(=O)c(C(=O)Nc2ccccc2S(N)(=O)=O)c(O)c2ccccc21,-1.6,-3.1,-26.1,119.7*,-2.0,0.4
O=C(CSc1n[nH]c(-c2ccco2)n1)N1c2ccccc2Sc2ccccc21,-0.4,37.4*,30.1,22.8,-1.1,-1.4
CC(C)CCn1c(CN2CCN(C(=O)c3ccco3)CC2)nc2c1c(=O)n(C)c(=O)n2C,-0.4,1.5,1.0,1.5,57.4*,0.6
COC(=O)c1sccc1NC(=O)c1cc2c(s1)CCCC2,-1.3,7.4,40.2,22.5,30.0*,-1.1
O=C(Nc1cc(C(F)(F)F)ccc1N1CCOCC1)C1Cc2ccccc2CN1C(=O)c1ccco1 (stereo not given),-1.1,12.0,21.2,1.1,-0.8,0.4
CCOC(=O)c1cccc(NC(=O)C2CCCN2S(=O)(=O)c2cccc3cccnc23)c1 (stereo not given),-1.1,8.8,2.9,2.3,-2.8,1.0
Cc1ccc(-c2nnc(SCC(=O)Nc3ccccc3F)o2)cc1,0.5,-2.6,4.8,-4.1,-2.3,-0.3
O=C(Nc1cccc(C(F)(F)F)c1)N1CCC(c2nc(-c3ccc(F)cc3)no2)CC1,-0.9,3.3,24.6,58.3*,-0.8,-0.1
COc1ccc(C(OC(=O)c2ccco2)C(=O)NC2CCCCC2)cc1OC (stereo not given),-0.2,-3.4,2.0,-5.5,-1.8,0.0
COc1ccc(-c2nnc(SCC(=O)N(Cc3ccccc3)C(C)(C)C)o2)cc1OC,-0.6,-1.0,-7.2,8.3,-2.0,0.0
Cc1cccc(-c2cc3nc4c(c(N5CCC6(CC5)OCCO6)n3n2)CCCC4)c1,-0.4,14.7,8.1,-10.9,-3.4,-0.2
N#CCCN(C(=O)CN1C(=O)NC2(CCCC2)C1=O)c1ccccc1F,x,-0.4,-4.3,x,82.1*,0.6
